Data from ChEMBL document CHEMBL1275252, “First survey of metallo-beta-lactamases in clinical isolates of Pseudomonas aeruginosa in a German university hospital” (2010).
Converted amounts (≈) assume the structure as drawn.

Key:
Format in all cases: functional
Pseudomonas aeruginosa [1] = assay: Antimicrobial activity against Pseudomonas aeruginosa isolate PA462 expressing VIM-2 beta-lactamase
Pseudomonas aeruginosa [2] = assay: Antimicrobial activity against metallo-beta-lactamase-negative Pseudomonas aeruginosa isolate PA509
Pseudomonas aeruginosa [3] = assay: Antimicrobial activity against metallo-beta-lactamase-negative Pseudomonas aeruginosa isolate PA479
Pseudomonas aeruginosa [4] = assay: Antimicrobial activity against Pseudomonas aeruginosa isolate PA399 expressing VIM-2 beta-lactamase
Pseudomonas aeruginosa [5] = assay: Antimicrobial activity against Pseudomonas aeruginosa isolate PA477 expressing VIM-2 beta-lactamase
Pseudomonas aeruginosa [6] = assay: Antimicrobial activity against Pseudomonas aeruginosa isolate PA469 expressing VIM-2 beta-lactamase
Pseudomonas aeruginosa [7] = assay: Antimicrobial activity against Pseudomonas aeruginosa isolate PA465 expressing VIM-2 beta-lactamase
Pseudomonas aeruginosa [8] = assay: Antimicrobial activity against metallo-beta-lactamase-negative Pseudomonas aeruginosa isolate PA494
Pseudomonas aeruginosa [9] = assay: Antimicrobial activity against metallo-beta-lactamase-negative Pseudomonas aeruginosa isolate PA459
Summary of the method: (§1)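 MBL-negative clinical P. aeruginosa isolates with reduced imipenem susceptibility, collected at the study hospital, some from cystic fibrosis patients. Species identity was confirmed by automated Gram-negative identification card. MIC was read in μg/ml.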

Pseudomonas aeruginosa [10] = assay: Antimicrobial activity against Pseudomonas aeruginosa isolate PA510 expressing VIM-2 beta-lactamase
Pseudomonas aeruginosa [11] = assay: Antimicrobial activity against Pseudomonas aeruginosa isolate PA481 expressing VIM-2 beta-lactamase
Pseudomonas aeruginosa [12] = assay: Antimicrobial activity against Pseudomonas aeruginosa isolate PA500 expressing VIM-1 beta-lactamase
Pseudomonas aeruginosa [13] = assay: Antimicrobial activity against metallo-beta-lactamase-negative Pseudomonas aeruginosa isolate PA483
Pseudomonas aeruginosa [14] = assay: Antimicrobial activity against Pseudomonas aeruginosa isolate PA475 expressing VIM-2 beta-lactamase
Pseudomonas aeruginosa [15] = assay: Antimicrobial activity against Pseudomonas aeruginosa PA386 expressing IMP-13 beta-lactamase
Summary of the method: (§2)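 Well-characterized MBL-producing control strains from earlier studies: nine P. aeruginosa and one A. baumannii. MIC was read in μg/ml and used to set screening breakpoints for MBL producers.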

Pseudomonas aeruginosa [16] = assay: Antimicrobial activity against Pseudomonas aeruginosa PA553 expressing SPM-1 beta-lactamase; summary of the method: as §2
Pseudomonas aeruginosa [17] = assay: Antimicrobial activity against metallo-beta-lactamase-negative Pseudomonas aeruginosa isolate PA368; summary of the method: as §1
Pseudomonas aeruginosa [18] = assay: Antimicrobial activity against metallo-beta-lactamase-negative Pseudomonas aeruginosa isolate PA774 isolated from patient with cystic fibrosis; summary of the method: as §1
Pseudomonas aeruginosa [19] = assay: Antimicrobial activity against metallo-beta-lactamase-negative Pseudomonas aeruginosa isolate PA356; summary of the method: as §1
Pseudomonas aeruginosa [20] = assay: Antimicrobial activity against metallo-beta-lactamase-negative Pseudomonas aeruginosa isolate PA339; summary of the method: as §1
Pseudomonas aeruginosa [21] = assay: Antimicrobial activity against metallo-beta-lactamase-negative Pseudomonas aeruginosa isolate PA736 isolated from patient with cystic fibrosis; summary of the method: as §1
Pseudomonas aeruginosa [22] = assay: Antimicrobial activity against Pseudomonas aeruginosa PA554 expressing GIM-1 beta-lactamase; summary of the method: as §2
Pseudomonas aeruginosa [23] = assay: Antimicrobial activity against metallo-beta-lactamase-negative Pseudomonas aeruginosa isolate PA342; summary of the method: as §1
Pseudomonas aeruginosa [24] = assay: Antimicrobial activity against metallo-beta-lactamase-negative Pseudomonas aeruginosa isolate PA340; summary of the method: as §1
Pseudomonas aeruginosa [25] = assay: Antimicrobial activity against Pseudomonas aeruginosa PA373 expressing VIM-2 beta-lactamase; summary of the method: as §2
Pseudomonas aeruginosa [26] = assay: Antimicrobial activity against metallo-beta-lactamase-negative Pseudomonas aeruginosa isolate PA381; summary of the method: as §1
Pseudomonas aeruginosa [27] = assay: Antimicrobial activity against metallo-beta-lactamase-negative Pseudomonas aeruginosa isolate PA346; summary of the method: as §1
Pseudomonas aeruginosa [28] = assay: Antimicrobial activity against metallo-beta-lactamase-negative Pseudomonas aeruginosa isolate PA362; summary of the method: as §1
Pseudomonas aeruginosa [29] = assay: Antimicrobial activity against metallo-beta-lactamase-negative Pseudomonas aeruginosa isolate PA734 isolated from patient with cystic fibrosis; summary of the method: as §1
Pseudomonas aeruginosa [30] = assay: Antimicrobial activity against metallo-beta-lactamase-negative Pseudomonas aeruginosa isolate PA395; summary of the method: as §1
Pseudomonas aeruginosa [31] = assay: Antimicrobial activity against metallo-beta-lactamase-negative Pseudomonas aeruginosa isolate PA380; summary of the method: as §1
Pseudomonas aeruginosa [32] = assay: Antimicrobial activity against metallo-beta-lactamase-negative Pseudomonas aeruginosa isolate PA349; summary of the method: as §1
Pseudomonas aeruginosa [33] = assay: Antimicrobial activity against metallo-beta-lactamase-negative Pseudomonas aeruginosa isolate PA376
Pseudomonas aeruginosa [34] = assay: Antimicrobial activity against Pseudomonas aeruginosa PA431 expressing IMP-1 beta-lactamase; summary of the method: as §2
Pseudomonas aeruginosa [35] = assay: Antimicrobial activity against Pseudomonas aeruginosa PA399 expressing VIM-2 beta-lactamase; summary of the method: as §2
Pseudomonas aeruginosa [36] = assay: Antimicrobial activity against metallo-beta-lactamase-negative Pseudomonas aeruginosa isolate PA377; summary of the method: as §1
Pseudomonas aeruginosa [37] = assay: Antimicrobial activity against Pseudomonas aeruginosa PA430 expressing VIM-4 beta-lactamase; summary of the method: as §2
Pseudomonas aeruginosa [38] = assay: Antimicrobial activity against metallo-beta-lactamase-negative Pseudomonas aeruginosa isolate PA355; summary of the method: as §1
Pseudomonas aeruginosa [39] = assay: Antimicrobial activity against metallo-beta-lactamase-negative Pseudomonas aeruginosa isolate PA352; summary of the method: as §1
Pseudomonas aeruginosa [40] = assay: Antimicrobial activity against metallo-beta-lactamase-negative Pseudomonas aeruginosa isolate PA341; summary of the method: as §1
Pseudomonas aeruginosa [41] = assay: Antimicrobial activity against metallo-beta-lactamase-negative Pseudomonas aeruginosa isolate PA370; summary of the method: as §1
Pseudomonas aeruginosa [42] = assay: Antimicrobial activity against Pseudomonas aeruginosa PA550 expressing VIM-1 beta-lactamase; summary of the method: as §2
Pseudomonas aeruginosa [43] = assay: Antimicrobial activity against metallo-beta-lactamase-negative Pseudomonas aeruginosa isolate PA460
Acinetobacter baumannii = assay: Antimicrobial activity against Acinetobacter baumannii AB551 expressing SIM-1 beta-lactamase; summary of the method: as §2
Pseudomonas aeruginosa [44] = assay: Antimicrobial activity against metallo-beta-lactamase-negative Pseudomonas aeruginosa isolate PA758 isolated from patient with cystic fibrosis; summary of the method: as §1
Pseudomonas aeruginosa [45] = assay: Antimicrobial activity against metallo-beta-lactamase-negative Pseudomonas aeruginosa isolate PA364; summary of the method: as §1
Pseudomonas aeruginosa [46] = assay: Antimicrobial activity against metallo-beta-lactamase-negative Pseudomonas aeruginosa isolate PA382; summary of the method: as §1
Pseudomonas aeruginosa [47] = assay: Antimicrobial activity against metallo-beta-lactamase-negative Pseudomonas aeruginosa isolate PA507; summary of the method: as §1
Pseudomonas aeruginosa [48] = assay: Antimicrobial activity against metallo-beta-lactamase-negative Pseudomonas aeruginosa isolate PA350; summary of the method: as §1
Pseudomonas aeruginosa [49] = assay: Antimicrobial activity against metallo-beta-lactamase-negative Pseudomonas aeruginosa isolate PA361; summary of the method: as §1
Pseudomonas aeruginosa [50] = assay: Antimicrobial activity against metallo-beta-lactamase-negative Pseudomonas aeruginosa isolate PA360; summary of the method: as §1
Pseudomonas aeruginosa [51] = assay: Antimicrobial activity against Pseudomonas aeruginosa PA552 expressing IMP-1 beta-lactamase; summary of the method: as §2

Structure (SMILES): CO/N=C(\C(=O)N[C@@H]1C(=O)N2C(C(=O)[O-])=C(C[N+]3(C)CCCC3)CS[C@H]12)c1csc(N)n1 [CEFEPIME]
- MIC (Pseudomonas aeruginosa [1]): ≥ 64 µg/mL
- MIC (Pseudomonas aeruginosa [2]): 16 µg/mL (≈ 33.3 µM)
- MIC (Pseudomonas aeruginosa [3]): ≥ 64 µg/mL
- MIC (Pseudomonas aeruginosa [4]): ≥ 64 µg/mL
- MIC (Pseudomonas aeruginosa [5]): ≥ 64 µg/mL
- MIC (Pseudomonas aeruginosa [6]): ≥ 64 µg/mL
- MIC (Pseudomonas aeruginosa [7]): ≥ 64 µg/mL
- MIC (Pseudomonas aeruginosa [8]): 8 µg/mL (≈ 16.6 µM)
- MIC (Pseudomonas aeruginosa [9]): 8 µg/mL (≈ 16.6 µM)
- MIC (Pseudomonas aeruginosa [10]): ≥ 64 µg/mL
- MIC (Pseudomonas aeruginosa [11]): ≥ 64 µg/mL
- MIC (Pseudomonas aeruginosa [12]): ≥ 64 µg/mL
- MIC (Pseudomonas aeruginosa [13]): 32 µg/mL (≈ 66.6 µM)
- MIC (Pseudomonas aeruginosa [14]): ≥ 64 µg/mL

Structure (SMILES): CC(C)(O/N=C(\C(=O)N[C@@H]1C(=O)N2C(C(=O)[O-])=C(C[n+]3ccccc3)CS[C@H]12)c1csc(N)n1)C(=O)O [CEFTAZIDIME]
- MIC (Pseudomonas aeruginosa [1]): ≥ 64 µg/mL
- MIC (Pseudomonas aeruginosa [15]): ≥ 64 µg/mL
- MIC (Pseudomonas aeruginosa [16]): ≥ 64 µg/mL
- MIC (Pseudomonas aeruginosa [17]): 4 µg/mL (≈ 7.32 µM)
- MIC (Pseudomonas aeruginosa [18]): ≥ 64 µg/mL
- MIC (Pseudomonas aeruginosa [2]): 32 µg/mL (≈ 58.5 µM)
- MIC (Pseudomonas aeruginosa [19]): 4 µg/mL (≈ 7.32 µM)
- MIC (Pseudomonas aeruginosa [20]): 8 µg/mL (≈ 14.6 µM)
- MIC (Pseudomonas aeruginosa [21]): ≥ 64 µg/mL
- MIC (Pseudomonas aeruginosa [22]): ≥ 64 µg/mL
- MIC (Pseudomonas aeruginosa [23]): 4 µg/mL (≈ 7.32 µM)
- MIC (Pseudomonas aeruginosa [3]): ≥ 64 µg/mL
- MIC (Pseudomonas aeruginosa [4]): ≥ 64 µg/mL
- MIC (Pseudomonas aeruginosa [24]): 4 µg/mL (≈ 7.32 µM)
- MIC (Pseudomonas aeruginosa [25]): ≥ 64 µg/mL
- MIC (Pseudomonas aeruginosa [26]): 4 µg/mL (≈ 7.32 µM)
- MIC (Pseudomonas aeruginosa [27]): 4 µg/mL (≈ 7.32 µM)
- MIC (Pseudomonas aeruginosa [28]): 32 µg/mL (≈ 58.5 µM)
- MIC (Pseudomonas aeruginosa [29]): 4 µg/mL (≈ 7.32 µM)
- MIC (Pseudomonas aeruginosa [30]): ≥ 64 µg/mL
- MIC (Pseudomonas aeruginosa [31]): 4 µg/mL (≈ 7.32 µM)
- MIC (Pseudomonas aeruginosa [32]): 8 µg/mL (≈ 14.6 µM)
- MIC (Pseudomonas aeruginosa [33]): 16 µg/mL (≈ 29.3 µM)
- MIC (Pseudomonas aeruginosa [5]): ≥ 64 µg/mL
- MIC (Pseudomonas aeruginosa [6]): ≥ 64 µg/mL
- MIC (Pseudomonas aeruginosa [34]): ≥ 64 µg/mL
- MIC (Pseudomonas aeruginosa [7]): ≥ 64 µg/mL
- MIC (Pseudomonas aeruginosa [35]): ≥ 64 µg/mL
- MIC (Pseudomonas aeruginosa [8]): 32 µg/mL (≈ 58.5 µM)
- MIC (Pseudomonas aeruginosa [36]): 8 µg/mL (≈ 14.6 µM)
- MIC (Pseudomonas aeruginosa [37]): ≥ 64 µg/mL
- MIC (Pseudomonas aeruginosa [38]): 4 µg/mL (≈ 7.32 µM)
- MIC (Pseudomonas aeruginosa [39]): 4 µg/mL (≈ 7.32 µM)
- MIC (Pseudomonas aeruginosa [40]): ≥ 64 µg/mL
- MIC (Pseudomonas aeruginosa [9]): 32 µg/mL (≈ 58.5 µM)
- MIC (Pseudomonas aeruginosa [41]): 8 µg/mL (≈ 14.6 µM)
- MIC (Pseudomonas aeruginosa [42]): ≥ 64 µg/mL
- MIC (Pseudomonas aeruginosa [43]): 32 µg/mL (≈ 58.5 µM)
- MIC (Acinetobacter baumannii): ≥ 64 µg/mL
- MIC (Pseudomonas aeruginosa [44]): 4 µg/mL (≈ 7.32 µM)
- MIC (Pseudomonas aeruginosa [10]): ≥ 64 µg/mL
- MIC (Pseudomonas aeruginosa [45]): 4 µg/mL (≈ 7.32 µM)
- MIC (Pseudomonas aeruginosa [46]): 4 µg/mL (≈ 7.32 µM)
- MIC (Pseudomonas aeruginosa [11]): ≥ 64 µg/mL
- MIC (Pseudomonas aeruginosa [47]): 32 µg/mL (≈ 58.5 µM)
- MIC (Pseudomonas aeruginosa [48]): 4 µg/mL (≈ 7.32 µM)
- MIC (Pseudomonas aeruginosa [49]): ≥ 64 µg/mL
- MIC (Pseudomonas aeruginosa [12]): ≥ 64 µg/mL
- MIC (Pseudomonas aeruginosa [13]): ≥ 64 µg/mL
- MIC (Pseudomonas aeruginosa [50]): 16 µg/mL (≈ 29.3 µM)
- MIC (Pseudomonas aeruginosa [51]): ≥ 64 µg/mL
- MIC (Pseudomonas aeruginosa [14]): ≥ 64 µg/mL

Structure (SMILES): O=C(O)c1cn(C2CC2)c2cc(N3CCNCC3)c(F)cc2c1=O [CIPROFLOXACIN]
- MIC (Pseudomonas aeruginosa [1]): ≥ 4 µg/mL
- MIC (Pseudomonas aeruginosa [2]): ≥ 4 µg/mL
- MIC (Pseudomonas aeruginosa [3]): ≥ 4 µg/mL
- MIC (Pseudomonas aeruginosa [4]): ≥ 4 µg/mL
- MIC (Pseudomonas aeruginosa [5]): ≥ 4 µg/mL
- MIC (Pseudomonas aeruginosa [6]): ≥ 4 µg/mL
- MIC (Pseudomonas aeruginosa [7]): ≥ 4 µg/mL
- MIC (Pseudomonas aeruginosa [8]): ≥ 4 µg/mL
- MIC (Pseudomonas aeruginosa [43]): ≥ 4 µg/mL
- MIC (Pseudomonas aeruginosa [10]): ≥ 4 µg/mL
- MIC (Pseudomonas aeruginosa [11]): ≥ 4 µg/mL
- MIC (Pseudomonas aeruginosa [12]): ≥ 4 µg/mL
- MIC (Pseudomonas aeruginosa [14]): ≥ 4 µg/mL
